Measured values from different studies.
Each line is one published result; the experiments were not run side by side.
CNR1: Cannabinoid receptor 1 (CNR1, Homo sapiens, UniProt P21554)
PPO3: PPO3 (Agaricus bisporus, UniProt C7FF04)

The inhibition of `CC(C)CC(=O)OC[C@H]1O[C@@](C#N)(c2ccc3c(N)ncnn23)[C@H](O)[C@@H]1O` is reported as -4% (CNR1; cell-free assay; 20 µM).
With `CCCCC/C=C\C/C=C\C/C=C\C/C=C\CCCC(=O)OC(CO)CO` the Emax was 96% (CNR1; β-arrestin recruitment; agonist).
`COc1cc(/C=C/C(=O)O)ccc1OCc1cn(CC(=O)Nc2ccccc2C)nn1` has an inhibition of 16% (PPO3; enzyme activity; inhibitor; 40 µM).
With `CCOC(=O)Cc1c2c3c(cc(OC)c(OC)c3c3cc(OC)c(OC)cc13)CCN2C` the inhibition was 17% (5-hydroxytryptamine receptor 2A (HTR2A, Homo sapiens, UniProt P28223); ligand displacement; radioligand; 10 µM).
For `CN1CCC[C@H]1c1cccnc1`, the inhibition was -19.9% (Histamine H4 receptor (HRH4, Homo sapiens, UniProt Q9H3N8); ligand displacement; 50 µM).
`COc1cc(/C=C/C(=O)O)ccc1OCc1cn(CC(=O)Nc2ccc(Cl)cc2)nn1` gave an inhibition of 12.3% (PPO3; enzyme activity; inhibitor; 40 µM).
With `CCCCC/C=C\C/C=C\C/C=C\Cc1ccccc1CCCC(=O)N[C@H](C)CO` the Emax was 80% (CNR1; β-arrestin recruitment; agonist).
The inhibition of `COc1cc(/C=C/C(=O)O)ccc1OCc1cn(CC(=O)Nc2cccc([N+](=O)[O-])c2)nn1` is reported as 12.1% (PPO3; enzyme activity; inhibitor; 40 µM).
`[2H]c1c([2H])c([C@]2([2H])CCCN2C(=O)C(C)(C)Oc2ccc3cn[nH]c3c2)c([2H])c([2H])c1C([2H])([2H])[2H]` gave a remaining binding of 100% (Mitogen-activated protein kinase kinase kinase 3 (MAP3K3, Homo sapiens, UniProt Q99759); binding; competition with immobilised ligand; 1 µM).
For `CCCCCc1ccccc1C/C=C\C/C=C\C/C=C\CCCC(=O)N[C@H](C)CO`, the Emax was 42% (CNR1; β-arrestin recruitment; agonist).
For `c1cncc([C@@H]2CCCN2)c1`, the inhibition was 88.1% (Neuronal acetylcholine receptor; alpha4/beta2 (Rattus norvegicus, UniProt P09483+P12390); ligand displacement; radioligand; 50 µM).
`CCCCC/C=C\[C@H](C)/C=C\C/C=C\Cc1ccccc1CCCC(=O)OC(CO)CO` has an Emax of 10% (CNR1; β-arrestin recruitment; agonist).
With `COc1cc(/C=C/C(=O)O)ccc1OCc1cn(CC(=O)Nc2ccc(Cl)cc2Cl)nn1` the inhibition was 7.73% (PPO3; enzyme activity; inhibitor; 40 µM).
